Experiments:
ICR mice [1] = assay: Nicotine conditioned place preference; assay type: in vivo, mouse
How it was run: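 Male ICR mice underwent unbiased three-chamber CPP. Day 1: 5-min middle-chamber habituation, then 15 min free access as baseline. Days 2–4: two 20-min conditioning sessions daily, 4 h apart. Controls got saline in both large chambers, with i.p. pretreatment 15 min before. Day 5: 15-min drug-free test. Score = test minus baseline time on the paired side.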

PPAR-α = target: T1, PPAR-α (Mus musculus, UniProt P23204); assay: PPAR-α luciferase assay in COS-7 cells; assay type: cell-based; settings: 18 h
T1 sequence (P23204 1-468): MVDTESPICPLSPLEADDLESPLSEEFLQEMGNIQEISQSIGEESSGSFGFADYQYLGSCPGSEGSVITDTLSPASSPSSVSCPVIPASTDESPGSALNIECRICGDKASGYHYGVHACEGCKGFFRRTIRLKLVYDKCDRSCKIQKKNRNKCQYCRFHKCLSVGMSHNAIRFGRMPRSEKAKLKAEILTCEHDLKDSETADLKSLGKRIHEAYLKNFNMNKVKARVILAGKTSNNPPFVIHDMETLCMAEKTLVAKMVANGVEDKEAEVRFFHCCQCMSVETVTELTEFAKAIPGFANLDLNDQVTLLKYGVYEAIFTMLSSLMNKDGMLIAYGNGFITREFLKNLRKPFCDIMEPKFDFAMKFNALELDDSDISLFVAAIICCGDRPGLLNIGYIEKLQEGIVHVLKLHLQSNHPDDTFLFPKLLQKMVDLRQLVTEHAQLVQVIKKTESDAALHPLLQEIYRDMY
How it was run: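 COS-7 cells in DMEM with 10% FBS were transfected by lipofection with mouse PPAR-α (25 ng), PPRE×3-TK-luciferase (300 ng), β-galactosidase control (100 ng) and empty pcDNA3 (75 ng) per well. Next day the medium was replaced with compound-containing medium for 18 h. Firefly luciferase chemiluminescence was normalised to β-galactosidase activity and compared by Welch-corrected t-test.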

[2] = target: human recombinant CB1 receptor (Homo sapiens, UniProt P21554); assay: Cannabinoid receptor binding, [3H]-CP-55,940 displacement, CB1
human recombinant CB1 receptor, sequence (P21554 whole entry): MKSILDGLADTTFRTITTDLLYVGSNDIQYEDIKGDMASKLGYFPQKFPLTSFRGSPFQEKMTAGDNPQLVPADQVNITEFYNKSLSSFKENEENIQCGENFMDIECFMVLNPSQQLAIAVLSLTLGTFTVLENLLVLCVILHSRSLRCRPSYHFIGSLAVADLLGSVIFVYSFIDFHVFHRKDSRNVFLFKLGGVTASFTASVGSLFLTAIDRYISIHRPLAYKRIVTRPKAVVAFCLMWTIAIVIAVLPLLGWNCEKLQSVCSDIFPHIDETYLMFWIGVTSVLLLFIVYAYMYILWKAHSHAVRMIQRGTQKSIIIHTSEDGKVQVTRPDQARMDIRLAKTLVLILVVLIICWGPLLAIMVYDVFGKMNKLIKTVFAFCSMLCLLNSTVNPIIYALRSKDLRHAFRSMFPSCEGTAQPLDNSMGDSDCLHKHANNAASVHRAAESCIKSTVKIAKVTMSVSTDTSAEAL
How it was run: (§1)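 Membranes from HEK-293 cells stably expressing the human receptor (CB1 Bmax 2.5, CB2 Bmax 4.7 pmol/mg protein) were incubated with test compound and [3H]-CP-55,940 for 90 min at 30 °C. […] Nonspecific binding was defined with 10 μM WIN 55212-2. Ki came from IC50 via Cheng-Prusoff; at least 3 experiments, mean ± SEM.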

[3] = target: human recombinant CB2 receptor (Homo sapiens, UniProt P34972); assay: Cannabinoid receptor binding, [3H]-CP-55,940 displacement, CB2
human recombinant CB2 receptor, sequence (P34972 whole entry): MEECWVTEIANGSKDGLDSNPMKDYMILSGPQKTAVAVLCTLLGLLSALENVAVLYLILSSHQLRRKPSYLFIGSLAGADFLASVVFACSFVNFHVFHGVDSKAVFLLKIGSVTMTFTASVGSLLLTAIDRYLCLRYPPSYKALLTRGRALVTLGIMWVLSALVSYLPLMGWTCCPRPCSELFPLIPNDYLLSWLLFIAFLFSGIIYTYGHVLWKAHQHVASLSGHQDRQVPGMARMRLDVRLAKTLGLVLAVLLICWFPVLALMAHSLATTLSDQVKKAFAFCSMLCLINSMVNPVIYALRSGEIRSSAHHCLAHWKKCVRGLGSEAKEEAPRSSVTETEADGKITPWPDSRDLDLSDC
How it was run: as §1

[4] = target: T2, fatty acid amide hydrolase (Rattus norvegicus, UniProt P97612); assay: AEA hydrolysis by rat brain membranes; assay type: biochemical
T2 sequence (P97612 1-579): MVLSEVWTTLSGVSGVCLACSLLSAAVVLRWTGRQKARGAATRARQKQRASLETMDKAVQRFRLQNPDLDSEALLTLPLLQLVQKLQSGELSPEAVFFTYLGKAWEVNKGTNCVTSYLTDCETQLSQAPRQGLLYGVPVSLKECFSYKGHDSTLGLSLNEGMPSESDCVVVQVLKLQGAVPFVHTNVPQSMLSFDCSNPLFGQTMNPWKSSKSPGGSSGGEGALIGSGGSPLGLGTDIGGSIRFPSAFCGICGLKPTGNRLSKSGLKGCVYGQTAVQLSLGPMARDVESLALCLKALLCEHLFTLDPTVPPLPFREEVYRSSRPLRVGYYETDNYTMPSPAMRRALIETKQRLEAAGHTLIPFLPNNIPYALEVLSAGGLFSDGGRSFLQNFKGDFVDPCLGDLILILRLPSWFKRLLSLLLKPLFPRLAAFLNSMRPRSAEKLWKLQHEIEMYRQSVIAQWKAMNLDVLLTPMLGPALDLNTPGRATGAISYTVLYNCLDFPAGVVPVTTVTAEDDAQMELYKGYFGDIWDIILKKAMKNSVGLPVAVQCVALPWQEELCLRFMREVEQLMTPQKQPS

ICR mice [5] = assay: Tetrad behavioral assessment; assay type: in vivo, mouse; settings: for Distance traveled / Speed / Time immobile: 10 min recording starting 5 min after injection; for Δ rectal temperature / Catalepsy / Antinociception: 30 min after injection; for Catalepsy: bar test; for Antinociception: tail withdrawal
How it was run: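 Mice were acclimated at least 1 h, then baseline tail-withdrawal latency and body temperature were taken. Test compound or vehicle was given i.p.; 30 min later came bar-test catalepsy (immobility over 60 s), tail withdrawal (%MPE with 10 cutoff) and Δ temperature. Locomotor: 5 min post-dose, distance (cm) and immobile time (s) were video-tracked for 10 min. Analysis: one-way ANOVA, Dunnett.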

[6] = OlGly levels in plasma and brain regions after i.p. injection; assay type: in vivo, mouse
How it was run: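 ICR mice received test compound (60 mg/kg i.p.) or vehicle. After 15 min, plasma, insular cortex, hippocampus and hypothalamus were collected. Samples were extracted with chloroform/methanol/50 mM Tris-HCl pH 7.5 (2:1:1) containing deuterated internal standards. Quantification was by isotope-dilution LC-MS (C18 column, isocratic methanol/water/acetic acid, positive ESI).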

nicotine-dependent mice = assay: Mecamylamine-precipitated nicotine withdrawal; assay type: in vivo, mouse
How it was run: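 Male ICR mice (6–8 weeks, 27–32 g) had s.c. minipumps implanted under isoflurane, delivering nicotine 24 mg/kg/day or saline for 14 days. On day 15 they got the test compound i.p. (10, 30 or 60 mg/kg) or vehicle, then mecamylamine 2 mg/kg s.c. at 15 min. From 25 min, blinded scoring: 5 min elevated plus maze (open/closed-arm time, arm crosses), then 20 min somatic signs; n = 7–8/group.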

ICR mice [7] = assay: Morphine conditioned place preference; assay type: in vivo, mouse; settings: OlGly i.p. pretreatment, morphine 10 mg/kg s.c. (methods)
How it was run: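 Unbiased three-chamber CPP in male ICR mice. Day 1 baseline: 15 min free access after 5-min habituation. Days 2–4: twice-daily conditioning, 4 h apart and counterbalanced. Test compound or vehicle was given i.p. 15 min before morphine (10 mg/kg s.c.); 30-min sessions began 15 min after morphine. Day 5: 15-min drug-free test. Score = test minus baseline time in the morphine-paired side.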

ICR mice [8] = assay: Cumulative CP55,940 dose-response study; assay type: in vivo, mouse
How it was run: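 Male ICR mice (6–8 weeks, 27–32 g) received test compound (60 mg/kg i.p.) or vehicle 10 min before the first CP55,940 dose. Further doses followed every 40 min. Bar-test catalepsy, tail-flick and rectal temperature were measured at baseline and 30 min after each dose. Analysis was two-way ANOVA with Sidak post-hoc.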

rats = settings: ref Chaturvedi et al., 2006; cited from earlier work
ICR mice [9] = settings: ref Ignatowska-Jankowska et al., 2015; cited from earlier work
dependent smokers = settings: ref Perkins et al., 2016; cited from earlier work
mice = settings: ref Jackson et al., 2017; cited from earlier work
smokers = settings: clinical trials; ref Robinson et al., 2017; cited from earlier work
[10] = 60 mg/kg i.p., 15 min after injection, ICR mice

CCC(=O)NC[C@H](Cc1ccc(OCCc2nc(-c3ccccc3)oc2C)cc1)N/C(C)=C\C(=O)c1ccc(C(F)(F)F)cc1 [GW6471, N-((2S)-2-(((1Z)-1-methyl-3-oxo-3-(4-(trifluoromethyl)phenyl)prop-1-enyl)amino)-3-(4-(2-(5-methyl2phenyl-1,3-oxazol-4-yl)ethoxy)phenyl)propyl)propanamide, reference compound]
Effect on OlGly blockade of nicotine CPP (ICR mice [1]; GW6471 2 mg/kg i.p. 30 min before OlGly, mice): fully prevented OlGly blockade of nicotine CPP

CC(C)(Sc1ccc(CCN(CCCCC2CCCCC2)C(=O)NC2CCCCC2)cc1)C(=O)O [GW7647, reference compound]
Luciferase activity compared to DMSO (PPAR-α; GW7647 10 mM as printed in Fig. 6): significantly increased luciferase activity

CCCCCCCC/C=C\CCCCCCCC(=O)NCC(=O)O [OlGly, N-oleoyl-glycine]
IC50 [2]: 45.5 ± 5.1 µM | Ki [2]: 27.8 ± 3.1 µM | CB1 displacement produced by maximum dose tested (50 μM) ([2]; 50 μM): 55.9 ± 7.3% | IC50 [3]: > 50 µM | Ki [3]: > 50 µM | CB2 displacement produced by maximum dose tested (50 μM) ([3]; 50 μM): 15.5 ± 6.40% | IC50 [4]: 8.65 µM | inhibition at 50 µM ([4]; read-out: FAAH inhibition produced by maximum dose tested (50 μM)): 89.4% | Distance traveled (ICR mice [5]; 10 mg/kg i.p.): 24.3 ±1.2 cm | Speed (ICR mice [5]; 10 mg/kg i.p.): 8.1 ± 0.4 cm/s | Time immobile (ICR mice [5]; 10 mg/kg i.p.): 8.6 ± 1.6 s | Δ rectal temperature (ICR mice [5]; 10 mg/kg i.p.): −0.90 ± 0.19 °C | Catalepsy (ICR mice [5]; 10 mg/kg i.p.): 0.0 s | Antinociception (ICR mice [5]; 10 mg/kg i.p.): 12.0± 6.6 %MPE | Distance traveled (ICR mice [5]; 30 mg/kg i.p.): 21.5±1.7 cm | Speed (ICR mice [5]; 30 mg/kg i.p.): 7.2 ± 0.6 cm/s | Time immobile (ICR mice [5]; 30 mg/kg i.p.): 11.8 ± 6.2 s | Δ rectal temperature (ICR mice [5]; 30 mg/kg i.p.): −1.13 ± 0.26 °C | Catalepsy (ICR mice [5]; 30 mg/kg i.p.): 0.0 s | Antinociception (ICR mice [5]; 30 mg/kg i.p.): 6.0 ± 4.5 %MPE | Distance traveled (ICR mice [5]; 100 mg/kg i.p.): 18.6±1.5 cm | Speed (ICR mice [5]; 100 mg/kg i.p.): 6.21 ± 0.5 cm/s | Time immobile (ICR mice [5]; 100 mg/kg i.p.): 17.4 ± 7.3 s | Δ rectal temperature (ICR mice [5]; 100 mg/kg i.p.): −0.22 ± 0.5431 °C | Catalepsy (ICR mice [5]; 100 mg/kg i.p.): 0.0 s | Antinociception (ICR mice [5]; 100 mg/kg i.p.): 25.9±11.0 %MPE | OlGly levels in hippocampus [6, 10]: 186.0 ± 60.05 pmol/g | OlGly levels in hypothalamus [6, 10]: 245.6 ± 108.1 pmol/g | OlGly levels in insula [6, 10]: 168.0 ± 60.28 pmol/g | concentration at 15 min ([6]; ICR, mouse, plasma, intraperitoneal, 60 mg/kg): 2000 ± 627 nM | Number of mecamylamine-precipitated somatic withdrawal signs (nicotine-dependent mice; 60 mg/kg i.p., nicotine-dependent mice): attenuated the number of mecamylamine-precipitated somatic withdrawal signs | Overt behavioral alterations in control mice (nicotine-dependent mice; control mice continuously infused with saline): did not elicit overt behavioral alterations | Development of nicotine-induced CPP (ICR mice [1]; i.p. 15 min before nicotine 0.5 mg/kg s.c. on conditioning days, mice): dose-dependently prevented the development of nicotine-induced CPP | Place preference in saline-treated mice (ICR mice [1]; saline-treated mice): did not affect place preference | Morphine CPP (ICR mice [7]): did not carry over to morphine CPP | Shift of the CP55,940 dose-response relationship in the tetrad assay (ICR mice [8]; OlGly 60 mg/kg i.p. 10 min before first CP55,940 dose, mice): did not alter the dose-response relationship | Luciferase activity compared to DMSO (PPAR-α; OlGly 10 mM, 50 μM and 100 mM as printed in Fig. 6): significantly increased luciferase activity | Locomotor activity (rats): decreases locomotor activity | Reduction of body temperature (rats): 1.5–2.0 °C

Cc1ccc2c(C(C[N+](=O)[O-])c3cccs3)c(-c3ccccc3)[nH]c2c1 (stereo not shown) [ZCZ011]
Shift of the CP55,940 dose-response curve (antinociceptive, cataleptic, hypothermic effects) (ICR mice [9]): elicited a leftward shift

CC(C)OC(=O)C(C)(C)Oc1ccc(C(=O)c2ccc(Cl)cc2)cc1 [fenofibrate]
Ability to stop smoking during a brief practice quit period (dependent smokers): did not facilitate the ability to stop smoking | Reversal of nicotine withdrawal (mice): failed to reverse nicotine withdrawal

Cc1c(C(=O)NN2CCCCC2)nn(-c2ccc(Cl)cc2Cl)c1-c1ccc(Cl)cc1 [rimonabant]
Smoking abstinence compared with placebo (smokers): effectively improved smoking abstinence

(−)-cis-3-[2-hydroxy-4-(1,1-dimethylheptyl)phenyl]-trans-4-(3-hydroxypropyl)-cyclohexanol [CP55,940, reference compound]
Catalepsy, antinociception and hypothermia (ICR mice [8]; cumulative 0, 0.3, 1 and 3 mg/kg i.p., vehicle-pretreated mice): dose-dependently induced
